# Activity calls are given as the source filed them. The rule behind the calls is not given here.
# Legend:
# Plasmodium chabaudi = assay: Antimalarial activity against chloroquine-resistant Plasmodium chabaudi infected in mouse assessed as reversal of chloroquine-resistance at 10 mg/kg, po administered 4 days after post infection; assay type: functional, organism-based; parameters: dose 10 mg/kg
# Method in brief: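 Mice infected with CQ-resistant P. chabaudi. Test compounds were given perorally at 10 mg/kg, alongside CQ at 3 mg/kg given intraperitoneally. Resistance reversal was read at day 4 after infection. Groups were compared by one-way ANOVA followed by Dunnett's test.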
# [1] = target: T1, Glutathione reductase, putative (Plasmodium chabaudi) (UniProt A0A077YEX9); assay: Inhibition of Plasmodium chabaudi glutathione reductase assessed as residual reduced glutathione level after 30 mins in absence of glutathione S-transferase
# T1 sequence (A0A077YEX9 as listed by the source): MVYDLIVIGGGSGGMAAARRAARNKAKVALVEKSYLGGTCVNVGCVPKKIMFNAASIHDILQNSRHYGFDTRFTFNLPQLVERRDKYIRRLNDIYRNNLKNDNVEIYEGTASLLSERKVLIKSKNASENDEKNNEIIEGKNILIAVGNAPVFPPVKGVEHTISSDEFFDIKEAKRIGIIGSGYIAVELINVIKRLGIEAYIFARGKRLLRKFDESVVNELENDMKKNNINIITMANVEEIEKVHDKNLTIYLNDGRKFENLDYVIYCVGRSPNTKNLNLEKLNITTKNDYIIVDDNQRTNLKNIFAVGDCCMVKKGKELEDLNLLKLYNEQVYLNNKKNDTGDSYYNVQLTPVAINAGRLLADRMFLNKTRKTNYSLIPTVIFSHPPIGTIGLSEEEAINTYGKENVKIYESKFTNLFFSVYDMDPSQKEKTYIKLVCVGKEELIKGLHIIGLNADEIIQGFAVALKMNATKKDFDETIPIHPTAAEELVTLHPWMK
# Method in brief: (§1)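 Compounds were incubated with GSH, with or without GST, at 37 °C for 30 min. The residual GSH ratio was obtained from the absorbance of the medium.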
# [2] = target: T1, Glutathione reductase, putative (Plasmodium chabaudi); assay: Inhibition of Plasmodium chabaudi glutathione reductase assessed as residual reduced glutathione level after 30 mins in presence of glutathione S-transferase; method in brief: as §1
Structure (SMILES),Activity (Plasmodium chabaudi),inhibition [1],inhibition [2]
COc1ccc(/C=C2\C[C@@]3(O)[C@H]4Cc5ccc(O)c6c5[C@@]3(CCN4CC3CC3)[C@@H](O6)C2=O)cc1,Active,,
O=C1/C(=C/c2ccccc2)C[C@@]2(O)[C@H]3Cc4ccc(O)c5c4[C@@]2(CCN3CC2CC2)[C@H]1O5,Active,,
O=C1/C(=C/c2ccc(F)cc2)C[C@@]2(O)[C@H]3Cc4ccc(O)c5c4[C@@]2(CCN3CC2CC2)[C@H]1O5,Active,,
O=C1[C@@H](Cc2ccccc2)C[C@@]2(O)[C@H]3Cc4ccc(O)c5c4[C@@]2(CCN3CC2CC2)[C@H]1O5,,inactive,inactive

# Reference: ChEMBL document CHEMBL2057172, “Investigation of 7-benzylidenenaltrexone derivatives as resistance reverser for chloroquine-resistant Plasmodium chabaudi” (Bioorg Med Chem Lett, 2012)
